Reference: ChEMBL document CHEMBL4765448, “Multiple biological active 4-aminopyrazoles containing trifluoromethyl and their 4-nitroso-precursors: Synthesis and evaluation” (Eur J Med Chem, 2020)
Values after ≈ are worked out from the molar mass of the structure shown. Active and inactive are the calls of the source. The calls are words filed in the database; no cut-off is given here.

Experiments:
[1] = test system: NHDF; test: Cytotoxicity against HDF cells; type: cell-based, Homo sapiens; details: Homo sapiens, NHDF; read-out: IC50
[2] = test system: HeLa; test: Cytotoxicity against human HeLa cells; type: functional, cell-based; details: Homo sapiens, HeLa; read-out: IC50
[3] = Selectivity index, ratio of IC50 for HDF cells to IC50 for human HeLa cells; type: toxicity; details: HDF cells versus HeLa cells, read-out: Ratio IC50
[4] = test system: Mycobacterium tuberculosis; test: Antitubercular activity against Mycobacterium tuberculosis H37Rv; type: functional
In short: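 Mycobacterium tuberculosis strain H37Rv; minimum inhibitory concentration (MIC) taken as the lowest level needed to inhibit bacterial growth; isoniazid and pyrazinamide served as reference drugs.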

[5] = Antioxidant activity assessed as AAPH scavenging activity by measuring residual fluorescence at 50 uM measured at 1 min interval for 30 mins by ORAC fluorescein assay relative to control; type: functional
In short: (§1)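 ORAC-FL assay with fluorescein as the probe and AAPH as the peroxyl radical generator. The loss of fluorescence over time was followed, and the result is given as % fluorescence restored at 10 and 50 µM. Each value is the mean of two independent experiments.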

[6] = test system: Erythrocyte; test: Antioxidant activity in human erythrocytes assessed as protection against AAPH-induced hemolysis at 50 uM preincubated for 20 mins followed by AAPH addition and measured after 2 hrs by spectrophotometric method relative to control; type: functional; details: time 140 min, 2.333 h
In short: (§2)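 Erythrocyte hemolysis assay with AAPH as the free-radical initiator, testing 50 and 400 µM. Results are expressed as relative protection of membranes against oxidative damage, each the mean of two independent experiments.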

[7] = Antioxidant activity assessed as AAPH scavenging activity by measuring residual fluorescence at 10 uM measured at 1 min interval for 30 mins by ORAC fluorescein assay relative to control; type: functional; in short: as §1
[8] = test system: Erythrocyte; test: Antioxidant activity in human erythrocytes assessed as protection against AAPH-induced hemolysis at 400 uM preincubated for 20 mins followed by AAPH addition and measured after 2 hrs by spectrophotometric method relative to control; type: functional; details: time 140 min, 2.333 h; in short: as §2
[9] = test system: Trichophyton violaceum; test: Antifungal activity against Trichophyton violaceum; type: functional
[10] = test system: Trichophyton rubrum; test: Antifungal activity against Trichophyton rubrum; type: functional
[11] = test system: Trichophyton interdigitale; test: Antifungal activity against Trichophyton mentagrophytes var. interdigitale; type: functional
[12] = test system: Microsporum canis; test: Antifungal activity against Microsporum canis; type: functional
[13] = test system: Trichophyton tonsurans; test: Antifungal activity against Trichophyton tonsurans; type: functional
[14] = test system: Nannizzia gypsea; test: Antifungal activity against Trichophyton gypseum; type: functional
[15] = test system: Epidermophyton floccosum; test: Antifungal activity against Epidermophyton floccosum; type: functional
[16] = test system: Candida albicans; test: Antifungal activity against Candida albicans; type: functional
[17] = Antioxidant activity assessed as trolox equivalent of ABTS radical scavenging activity measured after 1 hr by UV-vis spectrophotometric method; type: functional
In short: (§3)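 ABTS cation-radical decolorization was read spectrophotometrically as the fall in absorbance after 1 h. Trolox was the reference. TEAC was taken as the ratio of concentration-response slopes, test/Trolox, and IC50 was also derived. Data are mean ± SEM, n = 3.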

[18] = test system: Rattus norvegicus; test: Antiinflammatory activity in rat model of carrageenan-induced paw edema assessed as inhibition of hind paw swelling at 15 mg/kg, ip measured after 5 hrs; type: functional, organism-based
[19] = Antioxidant activity assessed as ABTS radical scavenging activity measured after 1 hr by UV-vis spectrophotometric method; type: functional; in short: as §3
[20] = test system: Staphylococcus aureus; test: Antibacterial activity against Staphylococcus aureus; type: functional
[21] = test system: Neisseria gonorrhoeae; test: Antibacterial activity against Neisseria gonorrhoeae; type: functional
[22] = test system: Escherichia coli; test: Antibacterial activity against Escherichia coli; type: functional
[23] = test system: Pseudomonas aeruginosa; test: Antibacterial activity against Pseudomonas aeruginosa; type: functional
[24] = test system: Rattus norvegicus; test: Analgesic activity in rat assessed as prolongation of latency period at 15 mg/kg, ip measured after 1 hr by hot-plate test relative to control; type: functional
In short: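 Hot-plate test in rats. Compounds were given by intraperitoneal injection. Latency was read at 1 h and, for some compounds, also at 2 h after dosing. Results are expressed as % prolongation of the latent period versus vehicle-treated control. Significance was given as p-values.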

[25] = test system: Klebsiella pneumoniae; test: Antibacterial activity against Klebsiella pneumoniae; type: functional
[26] = test system: Serratia marcescens; test: Antibacterial activity against Serratia marcescens; type: functional
[27] = test system: Shigella flexneri; test: Antibacterial activity against Shigella flexneri; type: functional
[28] = test system: Streptococcus pyogenes; test: Antibacterial activity against Streptococcus pyogenes; type: functional
[29] = test system: Citrobacter braakii; test: Antibacterial activity against Citrobacter braakii; type: functional
[30] = test system: Proteus vulgaris; test: Antibacterial activity against Proteus vulgaris; type: functional
[31] = test system: Staphylococcus aureus; test: Antibacterial activity against methicillin resistant Staphylococcus aureus; type: functional

`CC[C@@]1(O)C(=O)OCc2c1cc1n(c2=O)Cc2cc3ccccc3nc2-1` [CAMPTOTHECIN] showed an IC50 [1] of 5.38 µM, an IC50 [2] of 1.66 µM and a selectivity ratio [3] of 3.24.

With `NC(=O)c1cnccn1` [PYRAZINAMIDE] the MIC [4] was 12.5 µg/mL (≈ 102 µM).

With `O=c1c(O)c(-c2ccc(O)c(O)c2)oc2cc(O)cc(O)c12` [QUERCETIN] the Activity [5] was 90%, the “fold change (FC)” value [6] was 0.023 and the Activity [7] was 87.6%. For the same compound, the “fold change (FC)” value [8] was 0.045.

With `CCC(C)n1ncn(-c2ccc(N3CCN(c4ccc(OCC5COC(Cn6cncn6)(c6ccc(Cl)cc6Cl)O5)cc4)CC3)cc2)c1=O` (centres undefined) [ITRACONAZOLE] the MIC [9] was 0.19 µg/mL (≈ 0.269 µM), the MIC [10] was 0.06 µg/mL (≈ 0.085 µM) and the MIC [11] was 0.095 µg/mL (≈ 0.135 µM). For the same compound, the MIC [12] was over 100 µg/mL, the MIC [13] was 0.19 µg/mL (≈ 0.269 µM) and the MIC [14] was 0.06 µg/mL (≈ 0.085 µM). It also gave an MIC [15] of 0.19 µg/mL (≈ 0.269 µM) and an MIC [16] of over 100 µg/mL.

For `Cn1nc(C(F)(F)F)c(N)c1-c1ccco1`, the Activity [17] was 0.04 equiv and the Activity [18] was “Active”.

`Cc1c(C)c2c(c(C)c1O)CCC(C)(C(=O)O)O2` (centres undefined) [TROLOX] showed an IC50 [19] of 20.1 µM and an Activity [17] of 1 equiv.

Work on `Cc1ccc(-c2c(N)c(C(F)(F)F)nn2-c2ccc(S(N)(=O)=O)cc2)cc1.Cl` yielded an MIC [20] of over 250 µg/mL, an MIC [21] of 250 µg/mL and an MIC [22] of over 250 µg/mL. For the same compound, the MIC [9] was over 200 µg/mL, the MIC [10] was 200 µg/mL and the Activity [5] was 47.1%. It also gave an MIC [11] of 200 µg/mL, an MIC [12] of 200 µg/mL and an MIC [13] of over 200 µg/mL. The MIC [23] was over 250 µg/mL, the Activity [24] was “inactive” and the MIC [25] was over 250 µg/mL. For the same compound, the MIC [14] was over 200 µg/mL, the MIC [26] was over 250 µg/mL and the MIC [27] was over 250 µg/mL. It also gave an MIC [28] of over 250 µg/mL, an MIC [15] of 200 µg/mL and an MIC [16] of over 200 µg/mL. For the same compound, the “fold change (FC)” value [6] was 1.18, the Activity [7] was 14.6% and the Activity [18] was “Active”. For the same compound, the MIC [29] was over 250 µg/mL, the “fold change (FC)” value [8] was 1.17 and the MIC [30] was over 250 µg/mL.

Compound `O/N=C1\C(c2ccccc2)=NN(c2ccccc2)C1(O)C(F)(F)F` (centres undefined) has an MIC [20] of 31.2 µg/mL (≈ 93.1 µM), an MIC [21] of 31.2 µg/mL (≈ 93.1 µM) and an MIC [22] of over 250 µg/mL. The MIC [9] was 100 µg/mL (≈ 298 µM), the MIC [10] was 25 µg/mL (≈ 74.6 µM) and the MIC [11] was 100 µg/mL (≈ 298 µM). The MIC [12] was 100 µg/mL (≈ 298 µM), the MIC [13] was 50 µg/mL (≈ 149 µM) and the MIC [23] was over 250 µg/mL. For the same compound, the MIC [25] was over 250 µg/mL, the IC50 [19] was 48.6 µM and the MIC [14] was 100 µg/mL (≈ 298 µM). It also gave an MIC [26] of over 250 µg/mL, an MIC [27] of over 250 µg/mL and an MIC [28] of over 250 µg/mL. The MIC [15] was 100 µg/mL (≈ 298 µM), the MIC [31] was 31.2 µg/mL (≈ 93.1 µM) and the MIC [16] was 50 µg/mL (≈ 149 µM). For the same compound, the Activity [17] was 0.44 equiv, the Activity [18] was “Active” and the MIC [29] was over 250 µg/mL. For the same compound, the MIC [30] was over 250 µg/mL.

`Cn1nc(C(F)(F)F)c(N=O)c1-c1ccco1` showed an MIC [20] of 15.6 µg/mL (≈ 63.6 µM), an MIC [21] of 125 µg/mL (≈ 510 µM) and an MIC [22] of over 500 µg/mL. The MIC [9] was 6.25 µg/mL (≈ 25.5 µM), the MIC [10] was 12.5 µg/mL (≈ 51 µM) and the MIC [11] was 25 µg/mL (≈ 102 µM). It also gave an MIC [4] of 12.5 µg/mL (≈ 51 µM), an MIC [12] of 12.5 µg/mL (≈ 51 µM) and an MIC [13] of 12.5 µg/mL (≈ 51 µM). The MIC [23] was over 500 µg/mL, the Activity [24] was “inactive” and the MIC [25] was over 500 µg/mL. The MIC [14] was 50 µg/mL (≈ 204 µM), the MIC [26] was over 500 µg/mL and the MIC [27] was over 500 µg/mL. For the same compound, the MIC [15] was 12.5 µg/mL (≈ 51 µM), the MIC [31] was 31.2 µg/mL (≈ 127 µM) and the MIC [16] was “inactive”. For the same compound, the Activity [17] was 0.02 equiv, the Activity [18] was “Active” and the MIC [29] was over 500 µg/mL. For the same compound, the MIC [30] was over 500 µg/mL.

Work on `COc1cccc2c1C(=O)c1c(O)c3c(c(O)c1C2=O)C[C@@](O)(C(=O)CO)C[C@@H]3O[C@H]1C[C@H](N)[C@H](O)[C@H](C)O1` [DOXORUBICIN] yielded an IC50 [1] of 2.72 µM and an IC50 [2] of 4.25 µM.

In the case of `CN[C@@H]1[C@H](O)[C@H](NC)[C@H]2O[C@@]3(O)C(=O)C[C@@H](C)O[C@H]3O[C@@H]2[C@H]1O` [SPECTINOMYCIN], the MIC [20] is reported as 31.2 µg/mL (≈ 93.9 µM), the MIC [21] is reported as 15.6 µg/mL (≈ 46.9 µM) and the MIC [22] is reported as 15.6 µg/mL (≈ 46.9 µM). For the same compound, the MIC [23] was 2.5 µg/mL (≈ 7.52 µM), the MIC [25] was 15.6 µg/mL (≈ 46.9 µM) and the MIC [26] was 15.6 µg/mL (≈ 46.9 µM). For the same compound, the MIC [27] was 7.8 µg/mL (≈ 23.5 µM), the MIC [29] was 31.2 µg/mL (≈ 93.9 µM) and the MIC [30] was 1.25 µg/mL (≈ 3.76 µM).
